Compound in series [1]: O=C(Cc1cccs1)N[C@@H]1C(=O)N2C(C(=O)O)=C(/C=C/c3ccc([N+](=O)[O-])cc3[N+](=O)[O-])CS[C@H]12
As to the kind of experiment: (§1) Activity of Aeromonas hydrophila metallo-betalactamase CphA expressed in Escherichia coli BL21(DE3) by spectrophotometric analysis in presence of < 0.4 uM zinc ions. The essentials: (§2)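 Steady-state kinetics (kcat, Km, kcat/Km) at 30°C in 15 mM cacodylate pH 6.5, no added Zn2+ (free [Zn2+] < 0.4 µM), enzyme as the mono-zinc form (one Zn per molecule). Substrates imipenem, nitrocefin and CENTA. N233A mutant from E. coli BL21 (DE3) pLysS Star, purified to homogeneity, mass checked by ESI-MS. Standard errors below 10%.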

Compound in series [2]: O=C(Cc1cccs1)N[C@@H]1C(=O)N2C(C(=O)O)=C(CSc3ccc([N+](=O)[O-])c(C(=O)O)c3)CS[C@H]12
The series is described as §1. The essentials:
as §2

Compound in series [3]: C[C@@H](O)[C@H]1C(=O)N2C(C(=O)O)=C(SCCNC=N)C[C@H]12
The description is as §1. The essentials: as §2

Compound in series [4]: O=C(Cc1cccs1)N[C@@H]1C(=O)N2C(C(=O)O)=C(/C=C/c3ccc([N+](=O)[O-])cc3[N+](=O)[O-])CS[C@H]12
The experiment in a line: (§3) Ratio of Kcat to Km for Aeromonas hydrophila metallo-betalactamase CphA expressed in Escherichia coli BL21(DE3) by spectrophotometric analysis in presence of < 0.4 uM zinc ions. The gist of the method:
as §2

Compound in series [5]: O=C(Cc1cccs1)N[C@@H]1C(=O)N2C(C(=O)O)=C(CSc3ccc([N+](=O)[O-])c(C(=O)O)c3)CS[C@H]12
The series is described as §3. The essentials:
as §2

Compound in series [6]: C[C@@H](O)[C@H]1C(=O)N2C(C(=O)O)=C(SCCNC=N)C[C@H]12
Described as §3. The essentials: as §2

B1: Metallo-beta-lactamase type 2 (Aeromonas hydrophila), P26918 (protein)
chain: MMKGWMKCGLAGAVVLMASFWGGSVRAAGMSLTQVSGPVYVVEDNYYVQENSMVYFGAKGVTVVGATWTPDTARELHKLIKRVSRKPVLEVINTNYHTDRAGGNAYWKSIGAKVVSTRQTRDLMKSDWAEIVAFTRKGLPEYPDLPLVLPNVVHDGDFTLQEGKVRAFYAGPAHTPDGIFVYFPDEQVLYGNCILKEKLGNLSFADVKAYPQTLERLKAMKLPIKTVIGGHDSPLHGPELIDHYEALIKAAPQS
Broadly, the Km is the substrate concentration at which the rate is half of its maximum. As a reminder, the kcat is the number of substrate molecules converted per active site and unit of time at saturation. What is called kcat/Km is the second-order rate constant that governs catalysis at low substrate concentration. In the case of B1, the Km in series [1] was 1300 µM; in series [2] it was “Not Active”; in series [3], 340 µM. In addition, the values for the kcat in series [1], in series [2] and in series [3] were 0.008 s⁻¹, “Not Active” and 1200 s⁻¹, respectively. Besides, the specificity constant (kcat/Km) was 6 M⁻¹ s⁻¹ in series [4], “Not Active” in series [5] and 3.5e+06 M⁻¹ s⁻¹ in series [6].

These data come from ChEMBL document CHEMBL1649236, “The structure of the dizinc subclass B2 metallo-beta-lactamase CphA reveals that the second inhibitory zinc ion binds in the histidine site” (Antimicrob Agents Chemother, 2009).
